Source: ChEMBL document CHEMBL4382192, “Discovery of a potent dual ALK and EGFR T790M inhibitor” (Eur J Med Chem, 2017)

Experiments:
[1] = target: Mitogen-activated protein kinase kinase kinase 13 (Homo sapiens) (UniProt O43283); assay: Binding affinity to wild-type human full length LZK (M1 to W966 residues) expressed in mammalian expression system assessed as residual binding level at 1 uM by Kinomescan method relative to control
How it was run: (§1)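 Single-point kinome-wide KINOMEscan binding panel, test compound at 1 μM, run by the provider's standard protocol.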

[2] = target: Epithelial discoidin domain-containing receptor 1 (Homo sapiens) (UniProt Q08345); assay: Binding affinity to wild-type human partial length DDR1 (R565 to V876 residues) expressed in bacterial expression system assessed as residual binding level at 1 uM by Kinomescan method relative to control
[3] = target: Dual specificity testis-specific protein kinase 1 (Homo sapiens) (UniProt Q15569); assay: Binding affinity to wild-type human full length TESK1 (R37 to S626 residues) expressed in bacterial expression system assessed as residual binding level at 1 uM by Kinomescan method relative to control
[4] = target: Serine/threonine-protein kinase PLK4 (Homo sapiens) (UniProt O00444); assay: Binding affinity to wild-type human partial length PLK4 (M1 to S273 residues) expressed in mammalian expression system assessed as residual binding level at 1 uM by Kinomescan method relative to control
Chain of Serine/threonine-protein kinase PLK4 (Homo sapiens) (O00444 whole entry, the tested form may be a part): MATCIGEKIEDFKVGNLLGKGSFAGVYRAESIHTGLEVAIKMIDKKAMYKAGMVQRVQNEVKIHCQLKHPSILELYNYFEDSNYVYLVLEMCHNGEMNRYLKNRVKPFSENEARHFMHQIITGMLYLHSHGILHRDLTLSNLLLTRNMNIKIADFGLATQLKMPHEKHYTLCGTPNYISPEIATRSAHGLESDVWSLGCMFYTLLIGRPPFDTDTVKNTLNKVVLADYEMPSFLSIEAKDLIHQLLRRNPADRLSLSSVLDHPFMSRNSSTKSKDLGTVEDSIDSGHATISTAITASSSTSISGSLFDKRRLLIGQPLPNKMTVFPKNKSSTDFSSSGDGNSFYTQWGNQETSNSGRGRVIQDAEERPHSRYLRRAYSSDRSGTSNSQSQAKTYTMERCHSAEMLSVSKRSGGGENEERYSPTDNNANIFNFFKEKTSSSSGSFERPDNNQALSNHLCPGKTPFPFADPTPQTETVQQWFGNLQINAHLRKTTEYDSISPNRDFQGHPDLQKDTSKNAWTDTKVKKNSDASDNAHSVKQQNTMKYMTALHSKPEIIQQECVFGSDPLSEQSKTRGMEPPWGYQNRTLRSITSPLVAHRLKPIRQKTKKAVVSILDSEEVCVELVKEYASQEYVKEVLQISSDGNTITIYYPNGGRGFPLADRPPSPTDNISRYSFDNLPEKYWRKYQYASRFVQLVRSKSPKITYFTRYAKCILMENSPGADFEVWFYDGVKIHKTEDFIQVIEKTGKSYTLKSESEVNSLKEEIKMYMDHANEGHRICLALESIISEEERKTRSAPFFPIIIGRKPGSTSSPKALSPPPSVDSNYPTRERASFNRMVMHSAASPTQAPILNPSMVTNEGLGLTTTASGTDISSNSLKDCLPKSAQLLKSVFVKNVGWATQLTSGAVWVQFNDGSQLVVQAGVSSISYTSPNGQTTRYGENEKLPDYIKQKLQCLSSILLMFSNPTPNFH

[5] = target: Peripheral plasma membrane protein CASK (Homo sapiens) (UniProt O14936); assay: Binding affinity to wild-type human partial length CASK (M1 to H315 residues) expressed in mammalian expression system assessed as residual binding level at 1 uM by Kinomescan method relative to control
Chain of Peripheral plasma membrane protein CASK (Homo sapiens) (O14936 whole entry, the tested form may be a part, canonical isoform): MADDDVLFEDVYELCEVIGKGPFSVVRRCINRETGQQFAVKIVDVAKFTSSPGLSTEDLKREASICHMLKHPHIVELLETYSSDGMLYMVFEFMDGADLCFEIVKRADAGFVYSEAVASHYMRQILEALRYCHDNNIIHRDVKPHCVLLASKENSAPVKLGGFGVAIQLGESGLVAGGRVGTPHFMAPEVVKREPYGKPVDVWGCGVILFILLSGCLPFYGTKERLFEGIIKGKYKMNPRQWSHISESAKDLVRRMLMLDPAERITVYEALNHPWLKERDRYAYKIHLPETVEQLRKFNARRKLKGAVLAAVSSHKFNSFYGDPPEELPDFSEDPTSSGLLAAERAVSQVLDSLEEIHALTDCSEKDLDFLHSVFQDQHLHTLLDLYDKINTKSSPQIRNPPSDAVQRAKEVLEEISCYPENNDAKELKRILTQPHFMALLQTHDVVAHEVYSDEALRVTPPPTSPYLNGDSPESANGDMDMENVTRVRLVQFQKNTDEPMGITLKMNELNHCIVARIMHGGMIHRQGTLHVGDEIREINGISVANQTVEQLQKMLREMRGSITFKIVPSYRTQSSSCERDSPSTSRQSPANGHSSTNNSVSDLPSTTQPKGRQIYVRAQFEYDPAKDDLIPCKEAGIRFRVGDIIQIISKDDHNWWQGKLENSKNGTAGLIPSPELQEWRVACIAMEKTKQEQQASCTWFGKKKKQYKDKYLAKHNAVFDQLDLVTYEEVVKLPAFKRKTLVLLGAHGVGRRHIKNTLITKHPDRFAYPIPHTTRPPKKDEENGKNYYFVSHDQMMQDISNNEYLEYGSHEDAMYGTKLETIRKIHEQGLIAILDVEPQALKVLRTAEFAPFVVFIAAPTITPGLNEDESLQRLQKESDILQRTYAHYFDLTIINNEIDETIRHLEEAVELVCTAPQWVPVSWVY

[6] = test system: Phosphatidylinositol 4,5-bisphosphate 3-kinase catalytic subunit alpha isoform (Homo sapiens), P42336 [H1047L]; assay: Binding affinity to human partial length PIK3CA H1047L mutant (R108 to N1068 residues) expressed in mammalian expression system assessed as residual binding level at 1 uM by Kinomescan method relative to control
Chain of Phosphatidylinositol 4,5-bisphosphate 3-kinase catalytic subunit alpha isoform (Homo sapiens), P42336 [H1047L] (P42336 whole entry H1047L, the tested form may be a part, canonical isoform): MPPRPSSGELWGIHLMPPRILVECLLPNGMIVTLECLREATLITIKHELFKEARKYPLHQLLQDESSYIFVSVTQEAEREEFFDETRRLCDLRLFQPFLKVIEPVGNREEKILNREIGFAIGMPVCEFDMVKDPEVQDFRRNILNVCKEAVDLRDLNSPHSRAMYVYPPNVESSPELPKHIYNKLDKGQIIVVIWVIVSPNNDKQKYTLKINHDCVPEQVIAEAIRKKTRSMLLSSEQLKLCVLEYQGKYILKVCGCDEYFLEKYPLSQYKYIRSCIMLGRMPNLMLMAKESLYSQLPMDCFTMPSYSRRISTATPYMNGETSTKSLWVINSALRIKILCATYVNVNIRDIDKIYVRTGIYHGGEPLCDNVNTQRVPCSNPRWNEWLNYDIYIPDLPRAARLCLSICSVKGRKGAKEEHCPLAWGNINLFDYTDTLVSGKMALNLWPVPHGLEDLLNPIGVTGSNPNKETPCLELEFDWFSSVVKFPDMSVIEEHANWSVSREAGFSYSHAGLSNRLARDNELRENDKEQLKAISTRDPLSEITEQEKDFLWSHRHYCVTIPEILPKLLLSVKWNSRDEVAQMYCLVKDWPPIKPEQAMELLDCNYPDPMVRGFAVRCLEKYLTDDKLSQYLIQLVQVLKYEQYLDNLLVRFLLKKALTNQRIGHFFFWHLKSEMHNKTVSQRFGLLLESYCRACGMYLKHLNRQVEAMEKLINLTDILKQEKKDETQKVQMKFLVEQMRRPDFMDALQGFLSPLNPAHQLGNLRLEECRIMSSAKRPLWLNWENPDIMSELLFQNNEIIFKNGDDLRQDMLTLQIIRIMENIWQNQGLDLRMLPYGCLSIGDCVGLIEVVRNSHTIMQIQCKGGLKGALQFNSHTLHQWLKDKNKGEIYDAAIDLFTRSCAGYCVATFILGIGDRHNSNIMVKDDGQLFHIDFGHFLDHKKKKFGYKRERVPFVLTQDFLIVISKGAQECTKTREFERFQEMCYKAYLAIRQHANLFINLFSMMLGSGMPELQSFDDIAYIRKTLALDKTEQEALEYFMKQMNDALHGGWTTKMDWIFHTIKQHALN

[7] = target: Serine/threonine-protein kinase N1 (Homo sapiens) (UniProt Q16512); assay: Binding affinity to wild-type human partial length PKN1 (E598 to C948 residues) expressed in bacterial expression system assessed as residual binding level at 1 uM by Kinomescan method relative to control
[8] = target: Tyrosine-protein kinase HCK (Homo sapiens) (UniProt P08631); assay: Binding affinity to wild-type human full length HCK (M22 to P526 residues) expressed in bacterial expression system assessed as residual binding level at 1 uM by Kinomescan method relative to control; how it was run: as §1
[9] = target: Death-associated protein kinase 1 (Homo sapiens) (UniProt P53355); assay: Binding affinity to wild-type human partial length DAPK1 (M1 to F296 residues) expressed in bacterial expression system assessed as residual binding level at 1 uM by Kinomescan method relative to control
[10] = test system: Tyrosine-protein kinase ABL1 (Homo sapiens), P00519 [E255K]; assay: Binding affinity to human phosphorylated ABL1 E255K mutant (S229 to K512 residues) expressed in mammalian expression system assessed as residual binding level at 1 uM by Kinomescan method relative to control
How it was run: (§2)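 Kinome-wide selectivity panel run by the KINOMEscan method, with the test compound at a single concentration of 1 μM. Wild-type and mutant kinases were profiled in the same screen.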

[11] = target: Dual specificity protein kinase CLK4 (Homo sapiens) (UniProt Q9HAZ1); assay: Binding affinity to wild-type human partial length CLK4 (R135 to K481 residues) expressed in bacterial expression system assessed as residual binding level at 1 uM by Kinomescan method relative to control
Chain of Dual specificity protein kinase CLK4 (Homo sapiens) (Q9HAZ1 whole entry, looked up, the tested form may be a part): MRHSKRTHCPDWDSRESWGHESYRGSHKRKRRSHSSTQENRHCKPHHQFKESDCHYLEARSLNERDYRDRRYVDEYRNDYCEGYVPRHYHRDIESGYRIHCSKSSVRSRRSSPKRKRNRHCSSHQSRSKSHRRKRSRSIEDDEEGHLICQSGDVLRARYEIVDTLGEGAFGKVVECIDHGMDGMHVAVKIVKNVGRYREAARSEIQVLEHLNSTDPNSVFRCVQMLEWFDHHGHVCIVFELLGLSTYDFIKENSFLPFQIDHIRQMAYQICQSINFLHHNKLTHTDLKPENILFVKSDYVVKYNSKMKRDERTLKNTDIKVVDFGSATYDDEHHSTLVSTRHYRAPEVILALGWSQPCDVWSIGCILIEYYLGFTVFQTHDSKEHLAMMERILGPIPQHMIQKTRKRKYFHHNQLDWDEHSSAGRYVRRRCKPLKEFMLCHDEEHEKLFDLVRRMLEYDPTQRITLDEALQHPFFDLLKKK

[12] = target: Serine/threonine-protein kinase PLK3 (Homo sapiens) (UniProt Q9H4B4); assay: Binding affinity to wild-type human partial length PLK3 (A42 to L334 residues) expressed in mammalian expression system assessed as residual binding level at 1 uM by Kinomescan method relative to control
[13] = target: Ribosomal protein S6 kinase alpha-4 (Homo sapiens) (UniProt O75676); assay: Binding affinity to wild-type human partial length N-terminal RPS6KA4 kinase domain 1 expressed in bacterial expression system assessed as residual binding level at 1 uM by Kinomescan method relative to control
Chain of Ribosomal protein S6 kinase alpha-4 (Homo sapiens) (O75676 whole entry, looked up, the tested form may be a part): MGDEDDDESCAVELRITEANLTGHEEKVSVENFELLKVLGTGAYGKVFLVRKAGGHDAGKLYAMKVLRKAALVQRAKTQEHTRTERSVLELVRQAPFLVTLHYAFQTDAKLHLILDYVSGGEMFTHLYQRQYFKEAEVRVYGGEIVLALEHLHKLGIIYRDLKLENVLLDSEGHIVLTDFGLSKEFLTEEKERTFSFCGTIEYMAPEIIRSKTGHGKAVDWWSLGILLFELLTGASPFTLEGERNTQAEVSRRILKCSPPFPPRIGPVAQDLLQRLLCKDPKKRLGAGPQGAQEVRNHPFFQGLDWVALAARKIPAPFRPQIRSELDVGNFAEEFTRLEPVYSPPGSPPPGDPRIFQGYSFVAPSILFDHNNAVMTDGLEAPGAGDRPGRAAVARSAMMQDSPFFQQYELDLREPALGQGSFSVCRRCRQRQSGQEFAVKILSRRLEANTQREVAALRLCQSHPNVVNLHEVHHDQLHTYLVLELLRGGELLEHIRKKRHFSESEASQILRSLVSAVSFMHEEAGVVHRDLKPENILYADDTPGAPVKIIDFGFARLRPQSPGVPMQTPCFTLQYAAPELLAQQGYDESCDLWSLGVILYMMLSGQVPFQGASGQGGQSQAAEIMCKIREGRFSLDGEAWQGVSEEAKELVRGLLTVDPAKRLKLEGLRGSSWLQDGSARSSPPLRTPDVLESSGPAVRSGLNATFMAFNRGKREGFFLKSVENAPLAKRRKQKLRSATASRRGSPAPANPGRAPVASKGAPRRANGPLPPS

[14] = test system: Tyrosine-protein kinase ABL1 (Homo sapiens), P00519 [Q252H]; assay: Binding affinity to human phosphorylated ABL1 Q252H mutant expressed in mammalian expression system assessed as residual binding level at 1 uM by Kinomescan method relative to control; how it was run: as §2
[15] = target: Serine/threonine-protein kinase SIK2 (Homo sapiens) (UniProt Q9H0K1); assay: Binding affinity to wild-type human full length SIK2 (M1 to N926 residues) expressed in bacterial expression system assessed as residual binding level at 1 uM by Kinomescan method relative to control; how it was run: as §1
[16] = test system: Phosphatidylinositol 4,5-bisphosphate 3-kinase catalytic subunit alpha isoform (Homo sapiens), P42336 [E545A]; assay: Binding affinity to human partial length PIK3CA E545A mutant (R108 to N1068 residues) expressed in mammalian expression system assessed as residual binding level at 1 uM by Kinomescan method relative to control
Chain of Phosphatidylinositol 4,5-bisphosphate 3-kinase catalytic subunit alpha isoform (Homo sapiens), P42336 [E545A] (P42336 whole entry E545A, the tested form may be a part, canonical isoform): as the sequence (P42336 whole entry H1047L, the tested form may be a part, canonical isoform) above, with E545A, L1047H counted along it

[17] = test system: Proto-oncogene tyrosine-protein kinase receptor Ret (Homo sapiens), P07949 [V804M]; assay: Binding affinity to human partial length RET V804M mutant (E713 to D1014 residues) expressed in bacterial expression system assessed as residual binding level at 1 uM by Kinomescan method relative to control; how it was run: as §2
[18] = Oral bioavailability in mouse at 10 mg/kg; type: ADME, organism-based; details: in vivo
[19] = target: Bone morphogenetic protein receptor type-2 (Homo sapiens) (UniProt Q13873); assay: Binding affinity to wild-type human partial length BMPR2 (R179 to Q526 residues) expressed in mammalian expression system assessed as residual binding level at 1 uM by Kinomescan method relative to control
[20] = target: Phosphatidylinositol 5-phosphate 4-kinase type-2 beta (Homo sapiens) (UniProt P78356); assay: Binding affinity to wild-type human full length PIP5K2B (M1 to T416 residues) expressed in bacterial expression system assessed as residual binding level at 1 uM by Kinomescan method relative to control; how it was run: as §1
[21] = target: RAC-alpha serine/threonine-protein kinase (Homo sapiens) (UniProt P31749); assay: Binding affinity to wild-type human partial length AKT1 expressed in bacterial expression system assessed as residual binding level at 1 uM by Kinomescan method relative to control
Chain of RAC-alpha serine/threonine-protein kinase (Homo sapiens) (P31749 whole entry, the tested form may be a part): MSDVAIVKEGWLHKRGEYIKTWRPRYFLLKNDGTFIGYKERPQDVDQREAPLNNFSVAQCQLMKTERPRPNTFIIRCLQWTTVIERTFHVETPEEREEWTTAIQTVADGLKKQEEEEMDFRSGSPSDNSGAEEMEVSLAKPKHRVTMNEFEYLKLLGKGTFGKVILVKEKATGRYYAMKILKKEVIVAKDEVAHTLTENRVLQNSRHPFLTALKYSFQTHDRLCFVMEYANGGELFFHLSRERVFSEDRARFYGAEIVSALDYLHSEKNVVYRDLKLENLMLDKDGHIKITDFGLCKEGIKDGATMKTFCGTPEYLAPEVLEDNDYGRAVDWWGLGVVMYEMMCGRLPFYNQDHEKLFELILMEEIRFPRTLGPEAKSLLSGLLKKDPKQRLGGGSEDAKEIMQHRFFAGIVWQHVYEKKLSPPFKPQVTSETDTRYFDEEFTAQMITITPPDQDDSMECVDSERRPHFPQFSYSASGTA

[22] = test system: Tyrosine-protein kinase ABL1 (Homo sapiens), P00519 [F317L]; assay: Binding affinity to human phosphorylated ABL1 F317L mutant (S229 to K512 residues) expressed in mammalian expression system assessed as residual binding level at 1 uM by Kinomescan method relative to control; how it was run: as §2
[23] = target: Phosphatidylinositol 4,5-bisphosphate 3-kinase catalytic subunit gamma isoform (Homo sapiens) (UniProt P48736); assay: Binding affinity to wild-type human partial length PIK3CG (S144 to A1102 residues) expressed in mammalian expression system assessed as residual binding level at 1 uM by Kinomescan method relative to control
[24] = target: Fibroblast growth factor receptor 2 (Homo sapiens) (UniProt P21802); assay: Binding affinity to wild-type human partial length FGFR2 (D457 to E769 residues) expressed in bacterial expression system assessed as residual binding level at 1 uM by Kinomescan method relative to control

C=CC(=O)Nc1cc(Nc2ncc(Cl)c(Nc3ccccc3S(=O)(=O)C(C)C)n2)c(OC)cc1N(C)CCN(C)C
Activity [1]: 73%
Activity [2]: 16%
Activity [3]: 91%
Activity [4]: 0.35%
Activity [5]: 95%
Activity [6]: 86%
Activity [7]: 41%
Activity [8]: 49%
Activity [9]: 59%
Activity [10]: 12%
Activity [11]: 15%
Activity [12]: 60%
Activity [13]: 99%
Activity [14]: 2.8%
Activity [15]: 38%
Activity [16]: 83%
Activity [17]: 15%
bioavailability [18]: 24%
Activity [19]: 95%
Activity [20]: 55%
Activity [21]: 98%
Activity [22]: 2.9%
Activity [23]: 98%
Activity [24]: 15%
